In ChEMBL document CHEMBL1128578, “Synthesis and cytotoxicity of novel lignans” (J Med Chem, 1995) one finds IC50 data, which are given here for 21 molecules.

Usually IC50 stands for the concentration at which inhibition is half-maximal. Low values mean greater potency, high ones weaker potency.

Experiment [1] relates to GLC4 cell line. Kind of experiment: Cytotoxic effect against GLC4 (human small cell lung carcinoma cell line) using the microculture tetrazolium (MTT) assay based on continuous incubation. The format is functional. The essentials:
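GLC4 cells in exponential growth (>90% viable by trypan blue) seeded at 3750/well in RPMI 1640 + 10% FCS; compounds from 200× DMSO stocks, final DMSO ≤0.25%, top concentration 100 μM, present continuously for 4 days at 37 °C, 5% CO2. MTT added for 3 h 45 min, formazan dissolved in DMSO, absorbance 520 nm; IC50 = 50% growth inhibition; n=3 separate experiments.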

In experiment [2] the test system is GLC4 cell line. Put plainly: Cytotoxic effect against GLC4 (human small cell lung carcinoma cell line) using the microculture tetrazolium (MTT) assay based on 2 hr incubation. Format: functional. A digest of the protocol:
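GLC4 SCLC cells (suspension, RPMI 1640 + 10% heat-inactivated FCS, 37 °C, 5% CO2), exponential phase, >90% viable; 3750 cells/well. Compounds diluted from 200× DMSO stocks (≤0.25% DMSO final), up to 100 μM; exposed 2 h, washed three times, then cultured 4 days. MTT 3 h 45 min, formazan in DMSO, A520; IC50 from % growth inhibition, triplicate separate experiments.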

`COc1cc([C@@H]2c3cc4c(cc3[C@H](O[C@@H]3O[C@H](CO)[C@@H](O)[C@H](O)[C@H]3O)[C@H]3COC(=O)[C@H]23)OCO4)cc(OC)c1OC`: the IC50 worked out at 10 µM in experiment [1] (Homo sapiens, GLC4) and 58 µM in experiment [2] (Homo sapiens, GLC4, 2 h).

Take `COc1cc([C@@H](O)[C@H]2C(=O)O[C@@H](OC3CC(C)CCC3C(C)C)[C@@H]2C2(c3ccc(O)c(O)c3OC)SCCCS2)cc(OC)c1OCc1ccccc1` (stereo partly drawn): the half-inhibitory concentration (IC50) is 10 µM in experiment [1] (Homo sapiens, GLC4) and over 100 µM in experiment [2] (Homo sapiens, GLC4, 2 h).

For `CO[C@@H]1OC(=O)[C@H](Cc2ccc3c(c2)OCO3)[C@H]1C(Sc1ccccc1)(Sc1ccccc1)c1ccc2c(c1)OCO2`, the 50% inhibitory concentration (IC50) in experiment [1] (Homo sapiens, GLC4) was over 100 µM.

With `COc1cc([C@@H]2c3cc4c(cc3[C@H](O)[C@H]3COC(=O)[C@H]23)OCO4)cc(OC)c1O`, the half-inhibitory concentration (IC50) is 0.03 µM in experiment [1] (Homo sapiens, GLC4) and 3.1 µM in experiment [2] (Homo sapiens, GLC4, 2 h).

As to `COc1cc([C@@H]2c3cc4c(cc3[C@@H](O[C@@H]3O[C@@H]5CO[C@@H](c6cccs6)O[C@H]5[C@H](O)[C@H]3O)[C@H]3COC(=O)[C@H]23)OCO4)cc(OC)c1O` [TENIPOSIDE], the IC50 stood at 0.48 µM in experiment [1] (Homo sapiens, GLC4) and 2.8 µM in experiment [2] (Homo sapiens, GLC4, 2 h).

Turning to `COc1cc([C@@H]2c3cc4c(c(OC)c3[C@H](O)[C@H]3COC(=O)[C@H]23)OCO4)cc(OC)c1OC`, the concentration for half-maximal inhibition (IC50) in experiment [1] (Homo sapiens, GLC4) is 0.06 µM; in experiment [2] (Homo sapiens, GLC4, 2 h), 0.25 µM.

`COc1ccc(C[C@H]2[C@H](OC3CC(C)CCC3C(C)C)OC(=O)[C@@H]2Cc2ccc(OC)c(OC)c2)cc1OC` (stereo partly drawn) registered an IC50 in experiment [1] (Homo sapiens, GLC4) of 35 µM.

Take `COc1cc([C@@H](O)[C@H]2C(=O)O[C@@H](OC3CC(C)CCC3C(C)C)[C@@H]2C(=O)c2ccc3c(c2OC)OCO3)cc(OC)c1OC` (stereo partly drawn): the IC50 in experiment [1] (Homo sapiens, GLC4) was found to be 1.7 µM; in experiment [2] (Homo sapiens, GLC4, 2 h) it was 7.2 µM.

With `COc1cc([C@@H]2c3cc4c(cc3C[C@H]3COC(=O)[C@@H]32)OCO4)cc(OC)c1OC` [DESOXYPODOPHYLLOTOXIN], the IC50 was 0.008 µM in experiment [1] (Homo sapiens, GLC4) and 0.12 µM in experiment [2] (Homo sapiens, GLC4, 2 h).

`COc1c(C2([C@H]3COC(=O)C3)SCCCS2)ccc2c1OCO2` registered an IC50 in experiment [1] (Homo sapiens, GLC4) of 54 µM.

Regarding `COc1cc(C[C@H]2C(=O)OC[C@@H]2Cc2ccc3c(c2)OCO3)ccc1O`, the IC50 in experiment [1] (Homo sapiens, GLC4) is 6.5 µM; in experiment [2] (Homo sapiens, GLC4, 2 h), over 100 µM.

`CC1CCC(C(C)C)C(O[C@@H]2OC(=O)[C@H](Cc3ccc4c(c3)OCO4)[C@H]2C(Sc2ccccc2)(Sc2ccccc2)c2ccc3c(c2)OCO3)C1` (stereo partly drawn): the IC50 in experiment [1] (Homo sapiens, GLC4) stood at 40 µM.

`O=C1C[C@@H](C2(c3ccc4c(c3)OCO4)SCCCS2)CO1` displayed a half-maximal inhibitory concentration (IC50) in experiment [1] (Homo sapiens, GLC4) of 36 µM.

In experiment [1] (Homo sapiens, GLC4), `COc1c(C2([C@@H]3CC(=O)O[C@H]3OC3CC(C)CCC3C(C)C)SCCCS2)ccc2c1OCO2` (stereo partly drawn) registered a half-maximal inhibitory concentration (IC50) of 29 µM.

As to `COc1cc(C[C@H]2C(=O)O[C@@H](OC3CC(C)CCC3C(C)C)[C@@H]2C(Sc2ccccc2)(Sc2ccccc2)c2ccc3c(c2)OCO3)ccc1OCc1ccccc1` (stereo partly drawn), in experiment [1] (Homo sapiens, GLC4), the IC50 was over 100 µM.

As to `COc1cc([C@@H]2c3cc4c(cc3[C@@H](O[C@@H]3O[C@@H]5CO[C@@H](C)O[C@H]5[C@H](O)[C@H]3O)[C@H]3COC(=O)[C@H]23)OCO4)cc(OC)c1O` [ETOPOSIDE], the half-inhibitory concentration (IC50) was 0.82 µM in experiment [1] (Homo sapiens, GLC4) and 4 µM in experiment [2] (Homo sapiens, GLC4, 2 h).

For the molecule `COc1cc([C@@H](O)[C@H]2C(=O)O[C@@H](OC3CC(C)CCC3C(C)C)[C@@H]2C2(c3ccc4c(c3OC)OCO4)SCCCS2)cc(OC)c1OC` (stereo partly drawn), the IC50 came out at 8.8 µM in experiment [1] (Homo sapiens, GLC4) and 75 µM in experiment [2] (Homo sapiens, GLC4, 2 h).

In the case of CISPLATIN, the IC50 in experiment [1] (glc4) was 1.1 µM; in experiment [2] (glc4), 4.6 µM.

In experiment [1] (Homo sapiens, GLC4), `COc1cc([C@@H](O)[C@H]2C(=O)O[C@@H](OC3CC(C)CCC3C(C)C)[C@@H]2C2(c3ccc4c(c3OC)OCO4)SCCCS2)cc(OC)c1OCc1ccccc1` (stereo partly drawn) returned an IC50 of 48 µM.

The molecule `CC1CCC(C(C)C)C(O[C@@H]2OC(=O)[C@H](Cc3ccc4c(c3)OCO4)[C@H]2Cc2ccc3c(c2)OCO3)C1` (stereo partly drawn) returned a 50% inhibitory concentration (IC50) in experiment [1] (Homo sapiens, GLC4) of 44 µM.

For `COc1cc([C@@H]2c3cc4c(cc3[C@H](O)[C@H]3COC(=O)[C@H]23)OCO4)cc(OC)c1OC` [PODOFILOX], the half-inhibitory concentration (IC50) in experiment [1] (Homo sapiens, GLC4) stood at 0.06 µM; in experiment [2] (Homo sapiens, GLC4, 2 h) it was 0.15 µM.
